Experimental data: ChEMBL document CHEMBL3232916, “1-(4-Methoxyphenyl)-5-(3,4,5-trimethoxyphenyl)-1H-1,2,4-triazole-3-carboxamides: synthesis, molecular modeling, evaluation of their anti-inflammatory activity and ulcerogenicity” (Eur J Med Chem, 2014)

Tests used:
[1] = tested on: Rattus norvegicus; assay: Antiinflammatory activity in albino rat assessed as inhibition of carrageenan-induced paw edema at 0.28 mmol/kg, po administered 30 mins before carrageenan challenge measured after 1 hr relative to control; type: functional
In short: (§1)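 Male albino rats, n = 4 per group. Dosed orally as a suspension in 0.5% w/v CMC in water; controls received CMC alone. 0.1 mL of freshly prepared 1% carrageenan in saline was injected subplantar into the right hind paw 30 min after dosing, with saline in the left paw. Right paw thickness was read by Vernier caliper before and at 1–5 h. Result is % decrease in edema vs control, mean ± S.E.M.; one-way ANOVA.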

[2] = tested on: Rattus norvegicus; assay: Antiinflammatory activity in albino rat assessed as inhibition of carrageenan-induced paw edema at 0.28 mmol/kg, po administered 30 mins before carrageenan challenge measured after 2 hrs relative to control; type: functional; in short: as §1
[3] = tested on: Rattus norvegicus; assay: Antiinflammatory activity in albino rat assessed as inhibition of carrageenan-induced paw edema at 0.28 mmol/kg, po administered 30 mins before carrageenan challenge measured after 3 hrs relative to control; type: functional; in short: as §1
[4] = tested on: Rattus norvegicus; assay: Antiinflammatory activity in albino rat assessed as inhibition of carrageenan-induced paw edema at 0.28 mmol/kg, po administered 30 mins before carrageenan challenge measured after 4 hrs relative to control; type: functional; in short: as §1
[5] = tested on: Rattus norvegicus; assay: Antiinflammatory activity in albino rat assessed as inhibition of carrageenan-induced paw edema at 0.28 mmol/kg, po administered 30 mins before carrageenan challenge measured after 5 hrs relative to control; type: functional; in short: as §1
[6] = tested on: Rattus norvegicus; assay: Ulcerogenic effect in albino rat assessed as ulcer index at 0.28 mmol/kg, po; type: toxicity, organism-based; details: in vivo
In short: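 Rat gastric ulcers were graded by area: level I <1 mm², level II 1–3 mm², level III >3 mm². Ulcer index = 1×(level I count) + 2×(level II) + 3×(level III). Reported as mean ± S.E.M., n = 4.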

[7] = tested on: Rattus norvegicus; assay: Antiinflammatory activity in albino rat assessed as inhibition of carrageenan-induced paw edema at 0.28 mmol/kg, po administered 30 mins before carrageenan challenge measured after 3 hrs relative to indomethacin; type: functional; details: read-out: INH
In short: (§2)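 Calculated from the 3 h % edema inhibition in carrageenan paw edema (male albino rats, oral dosing in 0.5% CMC 30 min before 1% carrageenan subplantar injection). Expressed as % of the inhibition given by the reference drug in the same assay.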

[8] = tested on: Rattus norvegicus; assay: Antiinflammatory activity in albino rat assessed as inhibition of carrageenan-induced paw edema at 0.28 mmol/kg, po administered 30 mins before carrageenan challenge measured after 3 hrs relative to celecoxib; type: functional; details: read-out: INH; in short: as §2
[9] = tested on: Rattus norvegicus; assay: Ulcerogenic effect in albino rat assessed as morphology using hematoxylin and eosin staining at 0.28 mmol/kg, po by light microscopic analysis; type: toxicity, organism-based; details: in vivo
In short: (§3)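 Stomach sections were dewaxed through graded alcohols to water and stained with haematoxylin for 5–7 min. They were differentiated 5–10 s in 1% HCl in 70% alcohol, then stained with 1% eosin for 10 min, with tap-water washes between steps. The sections were then examined by light microscopy for mucosal and glandular changes.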

[10] = tested on: Rattus norvegicus; assay: Ulcerogenic effect in albino rat assessed as loss of mucosal membrane using hematoxylin and eosin staining at 0.28 mmol/kg, po by light microscopic analysis; type: toxicity, organism-based; details: in vivo; in short: as §3
[11] = tested on: Rattus norvegicus; assay: Ulcerogenic effect in albino rat assessed as capillary inflammatory cells using hematoxylin and eosin staining at 0.28 mmol/kg, po by light microscopic analysis; type: toxicity, organism-based; details: in vivo; in short: as §3
[12] = tested on: Rattus norvegicus; assay: Ulcerogenic effect in albino rat assessed as apoptotic glandular epithelial cells using hematoxylin and eosin staining at 0.28 mmol/kg, po by light microscopic analysis; type: toxicity, organism-based, Epithelial cell; details: in vivo; in short: as §3

Row | SMILES | inhibition in vivo at 280 µmol/kg [1] [%] | inhibition in vivo at 280 µmol/kg [2] [%] | inhibition in vivo at 280 µmol/kg [3] [%] | inhibition in vivo at 280 µmol/kg [4] [%] | inhibition in vivo at 280 µmol/kg [5] [%] | UI [6] | paw edema inhibition relative to indomethacin at 280 µmol/kg [7] [%] | paw edema inhibition relative to celecoxib at 280 µmol/kg [8] [%] | Activity [9] | Activity [10] | Activity [11] | Activity [12]
1 | COc1ccc(-n2nc(C(=O)Nc3ccccc3C)nc2-c2cc(OC)c(OC)c(OC)c2)cc1 | 19 | 30 | 50 | 46 | 47 | 1.5 | 64 | 74 | Non-toxic |  |  | 
2 | COc1ccc2c(c1)c(CC(=O)O)c(C)n2C(=O)c1ccc(Cl)cc1 [INDOMETHACIN] | 55 | 68 | 78 | 81 | 86 | 41 |  |  |  | Toxic | Toxic | Toxic
